Source: ChEMBL document CHEMBL4406888, “Synthesis of analogs of the Gwt1 inhibitor manogepix (APX001A) and in vitro evaluation against Cryptococcus spp” (Bioorg Med Chem Lett, 2019)
Converted amounts (≈) assume the structure as drawn.

Tests used:
Cryptococcus neoformans = assay: Antifungal activity against Cryptococcus neoformans incubated for 72 hrs by broth micro dilution method; assay type: functional
Cryptococcus gattii = assay: Antifungal activity against Cryptococcus gattii incubated for 72 hrs by broth micro dilution method; assay type: functional
[1] = Half life in human liver microsomes at 1 uM preincubated for 5 mins followed by NADPH addition and measured for 45 mins by LC/MS analysis; assay type: ADME, Microsome; settings: for t1/2: microsomes, 0.75 h, 1 µM
HepG2 = assay: Cytotoxicity against human HepG2 cells assessed as reduction in cell viability at 3 uM by CellTiter-Glo luminescent cell viability assay relative to control; assay type: cell-based; settings: hepg2, 3 µM
[2] = target: T1, GPI-anchored wall transfer protein 1 (Candida albicans (strain SC5314 / ATCC MYA-2876) (Yeast)) (UniProt Q873N2); assay: Antifungal activity against Candida albicans GWT1 expressed in Saccharomyces cerevisiae assessed as overexpression ratio
T1 sequence (whole entry): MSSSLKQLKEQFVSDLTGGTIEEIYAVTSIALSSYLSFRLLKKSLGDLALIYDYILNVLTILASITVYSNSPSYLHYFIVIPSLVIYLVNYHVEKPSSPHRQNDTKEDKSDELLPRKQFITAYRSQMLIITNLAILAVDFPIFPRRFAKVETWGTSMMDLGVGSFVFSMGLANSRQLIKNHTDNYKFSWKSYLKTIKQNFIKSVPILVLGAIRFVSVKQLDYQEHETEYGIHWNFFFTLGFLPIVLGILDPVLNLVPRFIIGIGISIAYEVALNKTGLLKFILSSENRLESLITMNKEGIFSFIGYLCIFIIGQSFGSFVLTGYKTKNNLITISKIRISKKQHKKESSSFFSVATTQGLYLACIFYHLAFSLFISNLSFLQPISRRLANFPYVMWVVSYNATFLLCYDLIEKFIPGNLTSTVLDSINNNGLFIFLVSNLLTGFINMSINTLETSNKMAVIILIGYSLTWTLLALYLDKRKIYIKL
In short: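 MICs measured against S. cerevisiae strains expressing high and low levels of Gwt1. The value is the ratio of the two strains' MICs.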

[3] = target: T2, PIGW (glucosaminyl-phosphatidylinositol-acyltransferase) (Homo sapiens, UniProt Q7Z7B1); assay: Inhibition of human PIGW expressed in Saccharomyces cerevisiae at 16 uM by spectrophotometric analysis relative to control; settings: Saccharomyces cerevisiae expressing human PIGW
T2 sequence (Q7Z7B1 whole entry): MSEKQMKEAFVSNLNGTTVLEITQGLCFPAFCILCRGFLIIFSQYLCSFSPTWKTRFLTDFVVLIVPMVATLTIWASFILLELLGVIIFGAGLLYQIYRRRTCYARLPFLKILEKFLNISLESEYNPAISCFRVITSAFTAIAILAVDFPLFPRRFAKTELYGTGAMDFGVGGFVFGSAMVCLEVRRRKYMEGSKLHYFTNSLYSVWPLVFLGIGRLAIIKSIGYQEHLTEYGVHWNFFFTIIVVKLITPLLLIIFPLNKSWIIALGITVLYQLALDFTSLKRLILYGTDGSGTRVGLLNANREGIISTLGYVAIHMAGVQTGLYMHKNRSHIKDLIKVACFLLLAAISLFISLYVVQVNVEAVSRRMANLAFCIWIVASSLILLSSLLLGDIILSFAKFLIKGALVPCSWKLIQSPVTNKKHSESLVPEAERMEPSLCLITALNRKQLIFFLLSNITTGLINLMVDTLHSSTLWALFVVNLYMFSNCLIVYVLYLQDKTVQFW

Compound | MIC (Cryptococcus neoformans) [µg/mL] | MIC (Cryptococcus gattii) [µg/mL] | t1/2 [1] [min] | half-life at 1 µM ([1]; liver microsomes) [min] | Cell viability (% of control) (HepG2) [%] | Ratio [2] | inhibition at 16 µM [3] [%]
Nc1ncccc1-c1cc(Cc2ccc(OCC3CC3)nc2)no1 | 0.031 (≈ 0.0962 µM) | 0.016 (≈ 0.0496 µM) |  |  |  |  | 
Nc1ncccc1-c1cc(Cc2ccc(Cc3ccco3)cc2)no1 | 0.016 (≈ 0.0483 µM) | 0.016 (≈ 0.0483 µM) | 3.15 |  |  |  | 
CC(Oc1ccc(Cc2cc(-c3cccnc3N)on2)cn1)c1ccccc1F (configuration not stated) | 0.25 (≈ 0.64 µM) | 0.5 (≈ 1.28 µM) |  |  |  |  | 
O=C(c1ccc(F)cc1)C1CCN(CCn2c(=O)[nH]c3ccccc3c2=O)CC1 [KETANSERIN] |  |  |  | 40.8 |  |  | 
Nc1ncccc1-c1cc(Cc2ccc(OCc3ccoc3)nc2)no1 | 0.016 (≈ 0.0459 µM) | 0.031 (≈ 0.089 µM) |  |  |  |  | 
Nc1ncccc1-c1cc(Cc2ccnc(OCCc3cccc(F)c3)c2)no1 | 0.5 (≈ 1.28 µM) | 1 (≈ 2.56 µM) |  |  |  |  | 
Nc1ncccc1-c1cc(Cc2ccc(OCc3cccc(Cl)c3)nc2)no1 | 0.016 (≈ 0.0407 µM) | 0.016 (≈ 0.0407 µM) |  |  | 98 | 4 | 80
Nc1ncccc1-c1cc(Cc2ccc(Oc3cccc(F)n3)cc2)no1 | 0.008 (≈ 0.0221 µM) | 0.004 (≈ 0.011 µM) | 43 |  | 93 | 16 | 0
Nc1ncccc1-c1cc(Cc2ccc(OCc3ccccc3)cc2)no1 | 0.031 (≈ 0.0867 µM) | 0.031 (≈ 0.0867 µM) |  |  |  |  | 
Nc1ncccc1-c1cc(Cc2ccc(Cn3cccn3)cc2)no1 | 0.25 (≈ 0.754 µM) | 0.063 (≈ 0.19 µM) |  |  |  |  | 
Nc1ncccc1-c1cc(Cc2ccc(OCC3CCC3)nc2)no1 | 0.016 (≈ 0.0476 µM) | 0.008 (≈ 0.0238 µM) | 4.65 |  |  |  | 
Nc1ncccc1-c1cc(Cc2ccc(OCCc3cccc(F)c3)nc2)no1 | 0.063 (≈ 0.161 µM) | 0.063 (≈ 0.161 µM) |  |  |  |  | 
Nc1ncccc1-c1cc(Cc2ccc(Cc3ccc(F)o3)cc2)no1 | 0.016 (≈ 0.0458 µM) | 0.016 (≈ 0.0458 µM) | 14.4 |  |  |  | 
Nc1ncccc1-c1cc(Cc2ccc(Cc3ccccc3)cc2)no1 | 0.031 (≈ 0.0908 µM) | 0.008 (≈ 0.0234 µM) |  |  |  |  | 
Nc1ncccc1-c1cc(Cc2ccc(COc3ccccn3)cc2)no1 [MANOGEPIX] | 0.25 (≈ 0.698 µM) | 0.125 (≈ 0.349 µM) | 49.9 |  | 98 | 8 | 0
Nc1ncccc1-c1cc(Cc2ccc(Oc3ccccc3F)nc2)no1 | 0.016 (≈ 0.0442 µM) | 0.031 (≈ 0.0855 µM) |  |  |  |  | 
Nc1ncccc1-c1cc(Cc2ccc(OCc3ccncc3)nc2)no1 | 0.008 (≈ 0.0223 µM) | 0.008 (≈ 0.0223 µM) | 20.3 |  |  |  | 

Compound | MIC (Cryptococcus neoformans) [µg/mL] | MIC (Cryptococcus gattii) [µg/mL] | t1/2 [1] [min] | half-life at 1 µM ([1]; liver microsomes) [min] | Cell viability (% of control) (HepG2) [%] | Ratio [2] | inhibition at 16 µM [3] [%]
Nc1ncccc1-c1cc(Cc2ccc(OCc3cccc(F)c3)nc2)no1 | 0.016 (≈ 0.0425 µM) | 0.016 (≈ 0.0425 µM) | 62.3 |  | 97 | 8 | 5
Cc1occc1COc1ccc(Cc2cc(-c3cccnc3N)on2)cn1 | 2 (≈ 5.52 µM) | 2 (≈ 5.52 µM) |  |  |  |  | 
Nc1ncccc1-c1cc(Cc2ccc(CNc3ccccc3)cc2)no1 | 0.125 (≈ 0.351 µM) | 0.063 (≈ 0.177 µM) |  |  |  |  | 
Nc1ncccc1-c1cc(Cc2ccc(Nc3ccccc3F)nc2)no1 | 0.016 (≈ 0.0443 µM) | 0.016 (≈ 0.0443 µM) | 37.1 |  |  |  | 
Nc1ncccc1-c1cc(Cc2ccc(CNCc3ccn[nH]3)cc2)no1 | > 4 | > 4 |  |  |  |  | 
Cc1nccc(NCc2ccc(Cc3cc(-c4cccnc4N)on3)cc2)n1 | > 4 | > 4 |  |  |  |  | 
Nc1ncccc1-c1cc(Cc2ccc(OCc3ccccc3F)nc2)no1 | 0.031 (≈ 0.0824 µM) | 0.031 (≈ 0.0824 µM) |  |  |  |  | 
Nc1ncccc1-c1cc(Cc2ccc(OCc3ccncc3)cc2)no1 | 0.016 (≈ 0.0446 µM) | 0.008 (≈ 0.0223 µM) | 17.3 |  |  |  | 
Nc1ncccc1-c1cc(Cc2ccc(Oc3cccc(F)c3)nc2)no1 | 0.008 (≈ 0.0221 µM) | 0.016 (≈ 0.0442 µM) | 93.9 |  | 102 | 8 | 0
Nc1ncccc1-c1cc(Cc2ccc(OCCc3ccccc3F)nc2)no1 | 0.031 (≈ 0.0794 µM) | 0.031 (≈ 0.0794 µM) |  |  |  |  | 
Nc1ncccc1-c1cc(Cc2ccc(Oc3ccccn3)cc2)no1 | 0.016 (≈ 0.0465 µM) | 0.008 (≈ 0.0232 µM) | 61.5 |  | 77 |  | 
Nc1ncccc1-c1cc(Cc2ccnc(OCc3cccc(F)c3)c2)no1 | 0.031 (≈ 0.0824 µM) | 0.031 (≈ 0.0824 µM) |  |  |  |  | 
Nc1ncccc1-c1cc(Cc2ccc(COc3ccccc3)cc2)no1 | 0.125 (≈ 0.35 µM) | 0.063 (≈ 0.176 µM) |  |  |  |  | 
Nc1ncccc1-c1cc(Cc2ccc(Cc3cccc(F)n3)cc2)no1 | 0.031 (≈ 0.086 µM) | 0.016 (≈ 0.0444 µM) |  |  |  |  | 
Nc1ncccc1-c1cc(Cc2ccc(CCc3ccccc3)cc2)no1 | 0.5 (≈ 1.41 µM) | 0.5 (≈ 1.41 µM) |  |  |  |  | 
Nc1ncccc1-c1cc(Cc2ccc(CNc3cccc(F)n3)cc2)no1 | 0.25 (≈ 0.666 µM) | 0.25 (≈ 0.666 µM) |  |  |  |  | 
